Test results as given in ChEMBL document CHEMBL2169809, “Identification of high-affinity P2Y₁₂ antagonists based on a phenylpyrazole glutamic acid piperazine backbone” (J Med Chem, 2012).

Tests used:
Platelet [1] = assay: Inhibition of thrombin-stimulated platelet aggregation in human isolated platelets by light transmission aggregometry based Born method; type: functional, cell-based
Procedure, shortened: (§1)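 Platelets were pelleted from PRP (430g, 20 min, room temperature) and resuspended in modified Tyrode's buffer (145 mM NaCl, 5 mM KCl, 5.5 mM glucose, 15 mM Hepes, pH 7.4). CaCl2 (0.5 mM final) was added for 2 min at 37 °C, then fibrinogen (1 mg/mL final), then antagonist. Agonist was ADP, collagen or thrombin (0.1 U/mL final). Born aggregometry with stirring; % inhibition from AUC; IC50 from at least triplicate runs.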

Platelet [2] = assay: Inhibition of ADP-stimulated platelet aggregation in human isolated platelets by light transmission aggregometry based Born method; type: functional, cell-based; procedure, shortened: as §1
Platelet [3] = assay: Inhibition of collagen-stimulated platelet aggregation in human isolated platelets by light transmission aggregometry based Born method; type: functional, cell-based; procedure, shortened: as §1
P2Y purinoceptor 1 = P2Y purinoceptor 1 (Homo sapiens, UniProt P47900); assay: Displacement of [33P]2-MeS-ADP from human recombinant P2Y1 receptor expressed in CHO cell membranes by scintillation counting method
P2Y purinoceptor 12 = P2Y purinoceptor 12 (Homo sapiens, UniProt Q9H244); assay: Displacement of [33P]2-MeS-ADP from human recombinant P2Y12 receptor expressed in CHO cell membranes by scintillation counting method
Platelet [4] = assay: Inhibition of ADP-stimulated platelet aggregation in human platelet rich plasma by light transmission aggregometry based Born method; type: functional, cell-based
Platelet [5] = assay: Inhibition of ADP-stimulated platelet aggregation in human platelet rich plasma by 96-well format based turbidimetric method; type: functional
Procedure, shortened: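 Citrated (ACD-A) donor blood was spun at 150g for 15 min at room temperature to give PRP. PRP was adjusted with PPP to 3 × 10^8 platelets/mL. Compound, diluted in NaCl, was preincubated with hPRP for 5 min before ADP was added.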

Canis familiaris = assay: Antiplatelet aggregatory activity in dog assessed as inhibition of ADP-induced platelet aggregation at 10 mg/kg after 24 hrs; type: functional; details: Canis lupus familiaris
Procedure, shortened: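 Ex vivo dog model: compound given orally at 10 mg/kg. Whole-blood platelet aggregation was measured by impedance 24 h after dosing, with ADP as agonist. Inhibition was calculated from mean area under the curve.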

Sequence of P2Y purinoceptor 1 (P47900 whole entry): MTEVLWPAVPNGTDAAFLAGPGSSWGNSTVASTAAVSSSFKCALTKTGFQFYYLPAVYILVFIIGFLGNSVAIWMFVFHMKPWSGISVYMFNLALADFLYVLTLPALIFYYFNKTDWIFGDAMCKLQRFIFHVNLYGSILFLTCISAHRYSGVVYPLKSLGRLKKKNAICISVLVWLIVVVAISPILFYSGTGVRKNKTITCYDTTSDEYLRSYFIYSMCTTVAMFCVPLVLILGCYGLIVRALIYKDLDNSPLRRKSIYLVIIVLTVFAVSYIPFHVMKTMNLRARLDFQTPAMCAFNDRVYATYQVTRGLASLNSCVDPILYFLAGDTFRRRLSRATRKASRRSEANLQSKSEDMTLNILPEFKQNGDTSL
Sequence of P2Y purinoceptor 12 (Q9H244 whole entry): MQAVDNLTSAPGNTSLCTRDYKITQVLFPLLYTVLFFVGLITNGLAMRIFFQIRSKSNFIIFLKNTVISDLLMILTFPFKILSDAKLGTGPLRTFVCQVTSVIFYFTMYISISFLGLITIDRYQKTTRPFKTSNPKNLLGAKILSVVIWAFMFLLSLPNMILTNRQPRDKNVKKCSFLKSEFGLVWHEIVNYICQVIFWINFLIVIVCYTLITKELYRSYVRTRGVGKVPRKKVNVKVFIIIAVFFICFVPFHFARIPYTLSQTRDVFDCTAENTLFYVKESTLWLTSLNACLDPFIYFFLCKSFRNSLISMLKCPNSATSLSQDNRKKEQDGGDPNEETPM

Row | Structure (SMILES) | IC50 (Platelet [1]) [nM] | IC50 (Platelet [2]) [nM] | IC50 (Platelet [3]) [nM] | Ki (P2Y purinoceptor 1) [nM] | Ki (P2Y purinoceptor 12) [nM] | IC50 (Platelet [4]) [nM] | IC50 (Platelet [5]) [nM] | inhibition in vivo at 10 mg/kg (Canis familiaris) [%]
1 | CCOC(=O)N1CCN(C(=O)[C@H](CCC(=O)O)NC(=O)c2cc(OCC(=O)N3CCC[C@H]3C(=O)NC3CCC3)n(-c3ccccc3)n2)CC1 | > 2000 | 7 | > 2000 | > 20000 | 7.3 | 9 | 25 | –
2 | CCCCOC(=O)N1CCN(C(=O)[C@H](CCc2nnn[nH]2)NC(=O)c2cc(OCC(=O)N3CCC[C@H]3C(=O)NC3CCC3)n(-c3ccccc3)n2)CC1 | – | – | – | – | – | 79 | 50 | –
3 | CCOC(=O)N1CCN(C(=O)[C@H](CCC(=O)O)NC(=O)c2cc(OCC(=O)N3CCC[C@H]3C(=O)N3CCCCC3)n(-c3ccccc3)n2)CC1 | – | – | – | – | 56 | 73 | 70 | –
4 | CCOC(=O)N1CCN(C(=O)[C@H](CCC(=O)O)NC(=O)c2cc(OC3(C(=O)OCC)CCC3)n(-c3ccccc3)n2)CC1 | > 2000 | 701 | > 2000 | > 20000 | 139 | 2930 | 3300 | –
5 | CCOC(=O)N1CCN(C(=O)[C@H](CCC(=O)O)NC(=O)c2cc(OCC(=O)C3CC3)n(-c3ccccc3)n2)CC1 | – | – | – | – | 249 | 2510 | 2600 | –
6 | CCOC(=O)N1CCN(C(=O)[C@H](CCC(=O)O)NC(=O)c2cc(OCC(=O)N3CCC[C@H]3C(=O)NC(C)(C)C)n(-c3ccccc3)n2)CC1 | – | – | – | – | 41 | 70 | 17 | –
7 | CCOC(=O)N1CCN(C(=O)[C@H](CCC(=O)O)NC(=O)c2cc(OCC(=O)N3CCC[C@H]3C(=O)NCC3CCC3)n(-c3ccccc3)n2)CC1 | – | – | – | – | 19 | 72 | 100 | –
8 | CCOC(=O)N1CCN(C(=O)[C@H](CCC(=O)O)NC(=O)c2cc(OCC(=O)N3CCC[C@H]3C(=O)NC3CCCC3)n(-c3ccccc3)n2)CC1 | – | – | – | – | 20 | 38 | 13 | –
9 | CCCCOC(=O)NC1CCN(C(=O)[C@H](CCC(=O)O)NC(=O)c2cc(OCC(=O)N3CCC[C@H]3C(=O)NC3CCC3)n(-c3ccccc3)n2)CC1 | – | – | – | – | 22 | 120 | 55 | –
10 | CCOC(=O)N1CCN(C(=O)[C@H](CCc2nnn[nH]2)NC(=O)c2cc(OCC(=O)N3CCC[C@H]3C(=O)NC3CCC3)n(-c3ccccc3)n2)CC1 | – | – | – | – | 5 | 69 | 40 | –
11 | O=C(O)CC[C@H](NC(=O)c1cc(OCC(=O)N2CCC[C@H]2C(=O)NC2CCC2)n(-c2ccccc2)n1)C(=O)N1CCN(C(=O)c2ccccc2)CC1 | – | – | – | – | 130 | – | 1230 | –
12 | CCOC(=O)N1CCN(C(=O)[C@H](CCC(=O)O)NC(=O)c2cc(OCC(=O)N3CCC[C@H]3C(=O)NC3CCC3)n(-c3ccccc3)n2)C[C@H]1C | – | – | – | – | 51 | – | 335 | –
13 | CCCCOC(=O)N1CCN(C(=O)[C@H](CCCO)NC(=O)c2cc(OCC(=O)N3CCC[C@H]3C(=O)NC3CCC3)n(-c3ccccc3)n2)CC1 | – | – | – | – | 6.5 | 70 | 92 | –
14 | CCOC(=O)N1CCN(C(=O)[C@H](CCNC(C)=O)NC(=O)c2cc(OCC(=O)N3CCC[C@H]3C(=O)NC3CCC3)n(-c3ccccc3)n2)CC1 | – | – | – | – | 42 | – | 675 | –
15 | CCOC(=O)N1CCN(C(=O)[C@H](CCC(=O)O)NC(=O)c2cc(OCC(=O)N3CCC[C@H]3C(=O)N3CCCC3)n(-c3ccccc3)n2)CC1 | – | – | – | – | 219 | – | 600 | –
16 | CCOC(=O)N1CCN(C(=O)[C@H](CCC(=O)O)NC(=O)c2cc(OCC(=O)N3CCC[C@H]3C(=O)NC3CCC3)n(-c3ccccc3)n2)[C@H](C)C1 | – | – | – | – | 7.7 | – | 72 | –
17 | CCOC(=O)N1CCC(NC(=O)[C@H](CCC(=O)O)NC(=O)c2cc(OCC(=O)N3CCC[C@H]3C(=O)NC3CCC3)n(-c3ccccc3)n2)CC1 | – | – | – | – | > 5000 | – | > 5000 | –
18 | CCOC(=O)N1CCN(C(=O)[C@H](CCC(=O)O)NC(=O)c2cc(OCC(=O)N3CCC[C@H]3C(N)=O)n(-c3ccccc3)n2)CC1 | – | – | – | – | 283 | – | 3100 | –
19 | CCCCOC(=O)N1CCN(C(=O)CNC(=O)c2cc(OCC(=O)N3CCC[C@H]3C(=O)NC3CCC3)n(-c3ccccc3)n2)CC1 | > 2000 | 22 | > 2000 | > 20000 | 7.7 | 46 | 30 | 73
20 | CCCOC(=O)N1CCN(C(=O)[C@H](CCC(=O)O)NC(=O)c2cc(OCC(=O)N3CCC[C@H]3C(=O)NC3CCC3)n(-c3ccccc3)n2)CC1 | – | – | – | – | 3.1 | 30 | 21 | –
21 | CCCCOC(=O)N1CCC(NC(=O)[C@H](CCC(=O)O)NC(=O)c2cc(OCC(=O)N3CCC[C@H]3C(=O)NC3CCC3)n(-c3ccccc3)n2)C1 (stereo partly specified) | – | – | – | – | 193 | – | > 5000 | –

Row | Structure (SMILES) | IC50 (Platelet [1]) [nM] | IC50 (Platelet [2]) [nM] | IC50 (Platelet [3]) [nM] | Ki (P2Y purinoceptor 1) [nM] | Ki (P2Y purinoceptor 12) [nM] | IC50 (Platelet [4]) [nM] | IC50 (Platelet [5]) [nM] | inhibition in vivo at 10 mg/kg (Canis familiaris) [%]
22 | CCOC(=O)N1CCN(C(=O)[C@H](CCC(=O)O)NC(=O)c2cc(OCC(=O)N3CC(C(=O)NC4CCC4)C3)n(-c3ccccc3)n2)CC1 | – | – | – | – | 613 | – | 2940 | –
23 | CCOC(=O)N1CCN(C(=O)CNC(=O)c2cc(OCC(=O)N3CCC[C@H]3C(=O)NC3CCC3)n(-c3ccccc3)n2)CC1 | > 2000 | 99 | > 2000 | – | 107 | 100 | 90 | –
24 | CCOC(=O)N1CCN(C(=O)[C@H](CCO)NC(=O)c2cc(OCC(=O)N3CCC[C@H]3C(=O)NC3CCC3)n(-c3ccccc3)n2)CC1 | – | – | – | – | 23 | 120 | 210 | –
25 | CCOC(=O)N1CCN(C(=O)[C@H](CCC(=O)O)NC(=O)c2cc(OC(C)(C)C(=O)OCC)c3ccc(C)cc3n2)CC1 | – | – | – | – | 86 | – | 2600 | –
26 | O=C(O)CC[C@H](NC(=O)c1cc(OCC(=O)N2CCC[C@H]2C(=O)NC2CCC2)n(-c2ccccc2)n1)C(=O)N1CCN(C(=O)Oc2ccccc2)CC1 | – | – | – | – | 71 | – | 1080 | –
27 | CCOC(=O)N1CCN(C(=O)[C@H](CCC(=O)O)NC(=O)c2cc(OCC(=O)C(C)(C)C)n(-c3ccccc3)n2)CC1 | – | – | – | – | 242 | 2460 | 3730 | –
28 | COc1cccc(N2CCN(C(=O)[C@H](CCC(=O)O)NC(=O)c3cc(OCC(=O)N4CCC[C@H]4C(=O)NC4CCC4)n(-c4ccccc4)n3)CC2)c1 | – | – | – | – | 30 | – | 790 | –
29 | CCCCOC(=O)N1CCN(C(=O)[C@H](CCC(=O)O)NC(=O)c2cc(OCC(=O)N3CCC[C@H]3C(=O)NC3CCC3)n(-c3ccccc3)n2)CC1 | – | – | – | – | 0.8 | 13 | 19 | –
30 | CCOC(=O)N1CCN(C(=O)[C@H](CCC(=O)O)NC(=O)c2cc(OCC(N)=O)n(-c3ccccc3)n2)CC1 | – | – | – | – | 2720 | – | 9050 | –
31 | CCNC(=O)[C@@H]1CCCN1C(=O)COc1cc(C(=O)N[C@@H](CCC(=O)O)C(=O)N2CCN(C(=O)OCC)CC2)nn1-c1ccccc1 | – | – | – | – | 303 | – | 475 | –
32 | CCOC(=O)COc1cc(C(=O)N[C@@H](CCC(=O)O)C(=O)N2CCN(C(=O)OCC)CC2)nn1-c1ccccc1 | – | – | – | – | 372 | 2480 | 2250 | –
33 | CCCNC(=O)[C@@H]1CCCN1C(=O)COc1cc(C(=O)N[C@@H](CCC(=O)O)C(=O)N2CCN(C(=O)OCC)CC2)nn1-c1ccccc1 | – | – | – | – | 66 | 91 | 58 | –
34 | O=C(O)CC[C@H](NC(=O)c1cc(OCC(=O)N2CCC[C@H]2C(=O)NC2CCC2)n(-c2ccccc2)n1)C(=O)N1CCC(C(=O)c2ccccc2)CC1 | – | – | – | – | 40 | – | 1330 | –
35 | CCOC(=O)N1CCN(C(=O)[C@H](CCC(=O)O)NC(=O)c2cc(OCC(=O)N3CCC[C@H]3C(=O)NC3CC3)n(-c3ccccc3)n2)CC1 | – | – | – | – | 105 | – | 13 | –
36 | CCOC(=O)N1CCN(C(=O)[C@H](CCN)NC(=O)c2cc(OCC(=O)N3CCC[C@H]3C(=O)NC3CCC3)n(-c3ccccc3)n2)CC1 | – | – | – | – | 180 | – | 3770 | –
37 | CCCCOC(=O)NC1CCN(C(=O)[C@H](CCC(=O)O)NC(=O)c2cc(OCC(=O)N3CCC[C@H]3C(=O)NC3CCC3)n(-c3ccccc3)n2)C1 (stereo partly specified) | – | – | – | – | 82 | – | 1880 | –
38 | CCOC(=O)N1CCN(C(=O)[C@H](CCC(=O)O)NC(=O)c2cc(OCC(=O)N3CC[C@@H](O)C3)n(-c3ccccc3)n2)CC1 | – | – | – | – | 459 | – | 1370 | –
39 | CCOC(=O)N1CCN(C(=O)[C@H](CCC(=O)O)NC(=O)c2cc(OCC(=O)N3CCC[C@H]3C(=O)NC)n(-c3ccccc3)n2)CC1 | – | – | – | – | 536 | – | 1460 | –
40 | CCOC(=O)N1CCN(C(=O)[C@H](CNS(C)(=O)=O)NC(=O)c2cc(OCC(=O)N3CCC[C@H]3C(=O)NC3CCC3)n(-c3ccccc3)n2)CC1 | – | – | – | – | 48 | – | 1200 | –
41 | CNc1cc2[nH]c(=O)n(-c3ccc(NC(=O)NS(=O)(=O)c4ccc(Cl)s4)cc3)c(=O)c2cc1F [ELINOGREL] | – | – | – | – | 23 | – | 2810 | –
